Assay results from different studies.
Protocols differ between the studies behind these lines.
MAP2K6: Dual specificity mitogen-activated protein kinase kinase 6 (MAP2K6, Homo sapiens, UniProt P52564)

| Structure (SMILES) | target | observed | action | method | concentration | quantity | value |
| --- | --- | --- | --- | --- | --- | --- | --- |
| CN(C)C1CCN(CC#Cc2nn(C3CCCC3)c3nc(NCc4ccccc4)ncc23)C1 (centres unmarked) | MAP2K6 | enzyme activity | inhibitor | FRET | 0.1 µM | inhibition | 0% |
| CNC(=O)c1cc(Oc2ccc(NC(=O)Nc3ccc(Cl)c(C(F)(F)F)c3)cc2)ccn1 | MAP2K6 | enzyme activity | inhibitor |  | 10 µM | inhibition | 99% |
| Cc1cc(NC(=O)c2cccc3cc(-c4cccc5[nH]nc(N)c45)ccc23)ccc1F | MAP2K6 | enzyme activity | inhibitor |  | 0.1 µM | activity vs control | 89% |
| Cn1c2c(c3ccc(Cl)c(Cl)c31)C(C#N)C(C)(C)NC2=O (centres unmarked) | MAP2K6 | thermal stability |  | DSF | 10 µM | ΔTm | 0.2 °C |
| O=C(Nc1cnn(-c2csc(C(=O)NC3COC3)c2)c1)Nc1ccccc1Cl | MAP2K6 | enzyme activity | inhibitor |  | 5 µM | remaining activity | 96.4% |
| CN(C)CC#Cc1ccc(OCCCc2sc(N3CCc4cccc(C(=O)Nc5nc6ccccc6s5)c4C3)nc2C(=O)O)c(F)c1 | MAP2K6 | cell-free assay |  | competition with immobilised ligand | 1 µM | remaining binding | 100% |
| CCN1CCC2(CC1)NC(=O)c1c(c3ccc(Cl)c(Cl)c3n1C)C2C#N (racemic) | MAP2K6 | thermal stability |  | DSF | 10 µM | ΔTm | 0 °C |
| Cc1ccc(Nc2nccc(N(C)c3ccc4c(C)n(C)nc4c3)n2)cc1S(N)(=O)=O | MAP2K6 | enzyme activity | inhibitor |  | 0.3 µM | inhibition | -10% |
| CS(=O)(=O)CCNCc1ccc(-c2ccc3ncnc(Nc4ccc(OCc5cccc(F)c5)c(Cl)c4)c3c2)o1 | MAP2K6 | cell-free assay |  |  | 0.5 µM | remaining signal | 95.4% |
| COc1cc2ncnc(Nc3ccc(Oc4ccccc4)cc3C)c2cc1OC | MAP2K6 | enzyme activity | inhibitor |  | 1 µM | inhibition | 3% |
| Cn1c(=O)n(-c2ccc(C(C)(C)C#N)cc2)c2c3cc(-c4cnc5ccccc5c4)ccc3ncc21 | MAP2K6 | enzyme activity | inhibitor |  | 10 µM | remaining activity | 93% |
| COc1cc(/C=C/C(=O)CC(=O)/C=C/c2ccc(O)c(OC)c2)ccc1O | MAP2K6 | enzyme activity | inhibitor |  | 1 µM | activity vs control | 102% |
| CN1CCC2(CC1)NC(=O)c1c(c3ccc(Cl)c(Cl)c3n1C)C2C#N (racemic) | MAP2K6 | thermal stability |  | DSF | 10 µM | ΔTm | 0 °C |
| COc1cc2ncnc(Nc3ccc(F)c(Cl)c3)c2cc1OCCCN1CCOCC1 | MAP2K6 | cell-free assay |  |  | 0.5 µM | remaining signal | 90.1% |
| CN(C)C(=O)Cn1cc(-c2nc([C@@](C)(c3ccc(-c4cnc(N)nc4)cc3)C3CC3)no2)cn1 | MAP2K6 | cell-free assay |  | competition with immobilised ligand | 1 µM | remaining binding | 100% |
| Oc1cccc(-c2nc(N3CCOCC3)c3oc4ncccc4c3n2)c1 | MAP2K6 | enzyme activity | inhibitor |  | 10 µM | remaining activity | 107% |
| CCN(CC)CCNC(=O)c1c(C)[nH]c(/C=C2\C(=O)Nc3ccc(F)cc32)c1C | MAP2K6 | cell-free assay |  |  | 0.5 µM | remaining signal | 75.9% |
| CC(C)(C)c1nc(-c2cccc(NS(=O)(=O)c3c(F)cccc3F)c2F)c(-c2ccnc(N)n2)s1 | Dual specificity mitogen-activated protein kinase kinase 6 (MAP2K6, Homo sapiens, UniProt P52564, S207D/T211D) | enzyme activity | inhibitor | radiometric | 1 µM | remaining activity | 96% |

| Structure (SMILES) | target | observed | action | method | concentration | quantity | value |
| --- | --- | --- | --- | --- | --- | --- | --- |
| Cc1ccc(C(=O)NCc2ccsc2)cc1C#Cc1cn(C(C)C)c2ncnc(N)c12 | MAP2K6 | enzyme activity | inhibitor |  | 1 µM | activity vs control | 86% |
| CN1CC(Oc2cnc(C#N)cc2-c2ccn3nc(NC(=O)C4CC4)cc3c2)C1 | MAP2K6 | enzyme activity | inhibitor |  | 1 µM | inhibition | 21% |
| CC(C)(O)c1cncc(-c2nc3ccc(F)cc3n2C2CC2)c1 | MAP2K6 | cell-free assay |  | competition with immobilised ligand | 1 µM | remaining binding | 100% |
| Cn1c2c(c3ccc(Cl)c(Cl)c31)C(C#N)C1(CCCC1)NC2=O (centres unmarked) | MAP2K6 | thermal stability |  | DSF | 10 µM | ΔTm | 0 °C |
| COc1cc(Nc2cnc(C#N)c(O[C@H](C)CN(C)C)n2)ncc1-c1cnn(C)c1 | MAP2K6 | enzyme activity | inhibitor | radiometric | 10 µM | remaining activity | 91% |
| COc1cc(Cl)c(C(=O)N[C@@H](CN[C@H]2CC[C@@H](N)CC2)Cc2ccc(C#N)cc2)cc1-c1ccc(CN[C@H](C)c2ccc(C)cc2)o1 | MAP2K6 | enzyme activity | inhibitor |  | 1 µM | remaining activity | 88% |
| CN(C)c1ncnc(-c2ccc3nc(Nc4cc(CN5CCN(C(=O)CC(F)(F)F)CC5)ccn4)[nH]c3c2)c1Cl | MAP2K6 | cell-free assay |  | competition with immobilised ligand | 1 µM | remaining binding | 92% |
| O=C1NC(=O)c2cc(Nc3ccc(F)cc3)c(Nc3ccc(F)cc3)cc21 | MAP2K6 | cell-free assay |  |  | 0.5 µM | remaining signal | 110% |
| CCCCN(CCCC)C(=O)CN1C[C@@H](c2cc(OC)c3c(c2)OCO3)[C@H](C(=O)O)[C@H]1CC(C)(C)CCC | MAP2K6 | cell-free assay |  | competition with immobilised ligand | 1 µM | remaining binding | 90.8% |
| Nc1ncnc2occ(-c3ccc(NC(=O)Nc4cc(C(F)(F)F)ccc4F)cc3)c12 | MAP2K6 | cell-free assay | inhibitor |  | 20 µM | remaining signal | 58% |
| CCC(=N\O)/C(C)=C/c1ccc(F)cc1 | MAP2K6 | cell-free assay |  | competition with immobilised ligand | 1 µM | remaining binding | 98% |
| C[S+]([O-])c1ccc(-c2nc(-c3ccncc3)c(-c3ccc(F)cc3)[nH]2)cc1 (centres unmarked) | MAP2K6 | cell-free assay |  |  | 0.5 µM | remaining signal | 102% |
| Cn1c2c(c3ccc(Cl)c(Cl)c31)C(C#N)C1(CCOCC1)NC2=O (centres unmarked) | MAP2K6 | thermal stability |  | DSF | 10 µM | ΔTm | 0 °C |
| Cc1c[nH]c2nccc(Oc3c(F)cc(Nc4cc(Cl)nc(N)n4)cc3F)c12 | MAP2K6 | cell-free assay |  | competition with immobilised ligand | 0.1 µM | remaining binding | 99% |
| CC(C)(O)[C@H]1CC[C@H](Nc2ccc3ncc(-c4cccc(C(F)(F)F)c4)n3n2)CC1 | MAP2K6 | enzyme activity | inhibitor |  | 1 µM | remaining activity | 90.6% |
| CNCc1ccccc1-c1csc([C@@H](C)Nc2nc(C)nc3cc(OC)c(OC)cc23)c1 | MAP2K6 | cell-free assay |  | competition with immobilised ligand | 1 µM | remaining binding | 86% |
| CNCc1ccc(-c2cc(-c3nc(-c4ccc(S(=O)(=O)C(C)C)cc4)cnc3N)on2)cc1 | MAP2K6 | enzyme activity | inhibitor |  | 0.4 µM | inhibition | 15% |
